Bioassay records: PubChem BioAssay, Broad Institute
HIV Env fusion = inhibitors of HIV Env-mediated cell fusion; HeLa-JRFL Env/CEM21 cell fusion, luciferase; inhibition, % at 12.3 µM; hit rate 1.1% among 360,000;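 active means mean replicate inhibition score of at least 50 and every replicate individually at or above 50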;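 further: 0% = plate neutral controls and 100% = maraviroc near 300 nM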
AF4-AF9 inh = MLL-AF4/AF9 protein interaction inhibition | AID 651704 | hit rate 0.47% among 350,000 | AlphaScreen, biotin-AF4 peptide binding to FLAG-AF9 | inhibition, % at 10 µM;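 active means every replicate reaching a set inhibition limit, whatever the replicate mean, cut at about 25% in these data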;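 further: 0% = plate neutral control median and 100% = total signal loss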
Target sequence (P42568 whole entry, looked up): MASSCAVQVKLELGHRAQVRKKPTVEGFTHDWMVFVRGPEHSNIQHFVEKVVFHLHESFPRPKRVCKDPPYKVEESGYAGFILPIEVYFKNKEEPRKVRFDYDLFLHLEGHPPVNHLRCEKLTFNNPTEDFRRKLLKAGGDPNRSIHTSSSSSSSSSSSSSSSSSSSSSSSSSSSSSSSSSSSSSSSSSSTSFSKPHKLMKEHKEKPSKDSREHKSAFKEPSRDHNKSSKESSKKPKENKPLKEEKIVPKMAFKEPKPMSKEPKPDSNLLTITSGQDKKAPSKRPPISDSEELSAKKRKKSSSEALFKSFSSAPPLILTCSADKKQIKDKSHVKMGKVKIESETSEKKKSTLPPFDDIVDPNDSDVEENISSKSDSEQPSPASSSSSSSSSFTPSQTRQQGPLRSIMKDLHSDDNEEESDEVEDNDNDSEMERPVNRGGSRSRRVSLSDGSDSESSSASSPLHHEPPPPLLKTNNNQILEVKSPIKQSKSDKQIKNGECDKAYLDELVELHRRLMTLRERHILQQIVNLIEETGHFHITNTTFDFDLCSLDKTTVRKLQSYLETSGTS
FN deposit inh = fibronectin deposition inhibition | AH1F fibroblasts, Alexa488-fibronectin deposition fluorescence, overnight | inhibition, % at 12.6 µM | hit rate 0.086% among 350,000;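 active means mean inhibition across replicates of 30% or more, regardless of how many single replicates reach that level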;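 further: positive control wells lacked labelled fibronectin entirely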
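Schedule: 1 h cell adhesion before compound, then overnight fibronectin incubation; test system: AH1F fibroblast monolayer depositing Alexa488-labelled fibronectin into matrix; quantity: 10000 AH1F cells per well; probe or stimulus: fluorescent fibronectin at 24 nM final; signal: fluorescence, ex 485 nm, em 525 nm; evaluation: percent inhibition as loss of matrix-bound fibronectin fluorescence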
EWS-Fli inh = inhibitors of EWS/Fli oncoprotein transcriptional activity | inhibition, % at 12.6 µM | A673 NR0B1-luciferase reporter, viability-normalised | hit rate 0.67% among 350,000;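 active means mean inhibition of at least 50% after viability correction, with every replicate also passing that limit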;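 further: firefly luciferase signal divided by Alamar Blue viability fluorescence both relative to DMSO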
PAX8 reporter = lowers PAX8-driven luciferase in RMG-I cells. RMG-I TPO-luciferase reporter, SteadyGlo, 24 h. inhibition, % at 12.6 µM. hit rate 1.2% among 360,000. AID 652154;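 active means mean replicate inhibition at least 60% with every replicate also reaching 60%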;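 further: luciferase light reporting Pax8 driven TPO promoter activity; plate controls were median of neutral control wells for no effect and mitoxantrone controls for full effect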
N-glyco inh = N-linked glycosylation inhibition; D54 ERlucT glycosylation luciferase reporter, 24 h; percent of 100 nM tunicamycin response; reporter increase, % at 12.5 µM; hit rate 0.23% among 360,000;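 active means mean luciferase reporter signal, scaled so untreated is 0 and the glycosylation-blocking control 100, at or above a set limit in every replicate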;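 further: luciferase carries N-glycosylation sites so blocking glycosylation raises the light; 0% = median of neutral control wells and 100% = median of 100 nM tunicamycin wells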
DNA binder FP = DNA binding small molecules | hit rate 2% among 640 | shares compounds with EWS-Fli inh | AC35, µM (top dose mostly 68 µM), inactives show at the top dose activity change, negative = DNA binding | salmon sperm DNA acridine orange fluorescence polarization;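 active means fitted curve reaches a 35% signal fall AC35 below twice the sample's top valid tested dose, actives reach about 48 µM in these data; inactive means the rest, including activity in the rising direction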;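 further: lower polarization ratio signals compound binding to DNA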
* = called active by the depositor; i = inactive; x = not tested or not shown; [ ] = remark or other dose. A selection: hits, their analogues and other compounds. The true share with any hit is near 2.5%.

SMILES	HIV Env fusion	AF4-AF9 inh	FN deposit inh	EWS-Fli inh	PAX8 reporter	N-glyco inh	DNA binder FP
C[C@H]1CN([C@@H](C)CO)C(=O)c2cc(NS(C)(=O)=O)ccc2O[C@H]1CN(C)Cc1ccc(-c2ccccc2)cc1	x	4.2	14.1	6.9	-18.8	x	x
CC(C)NC(=O)[C@@]1(C)c2ccccc2C(=O)N(Cc2ccc(OC(F)(F)F)cc2)[C@H]1c1ccc(CO)cc1	5.2[16.7 µM]	1.4	x	-9.3	-8.1	x	x
CCN1/C(=C/C=C/c2oc3ccc(-c4ccccc4)cc3[n+]2CC)Oc2ccc(-c3ccccc3)cc21	76.8*	-29.6	i	90.5*	97.7*	-8.5	22.4µM*
O=C(c1nnsc1S(=O)c1ccc(Cl)cc1)N1CCOCC1 (stereo not drawn)	-3.1	-4.2	1.6	77.9*	111.9*	-14.8	-9.7%
Cc1ncc(CO)c(/C=N/NC(=S)Nc2cccc(Cl)c2)c1O	x	x	x	x	x	0.4	x
CN(C)CC1CCC/C(=C\c2ccc(OC(=O)c3ccc(Cl)cc3)cc2)C1=O (stereo not drawn)	59.7*	1.1	-0.8	58.9*	x	-11.8	-8.4%
O=C(NCCC1=CCCCC1)c1cc(S(=O)(=O)N2CCOCC2)ccc1Cl	36.0	4.9	-0.9	0.8	x	-1.4	x
COc1ccc([N+](=O)[O-])cc1NC(=O)COC(=O)c1ccccc1C(=O)c1ccccc1	x	x	x	x	x	-5.3	x
C[C@@H]1CN([C@H](C)CO)C(=O)c2cccc(N(C)C)c2O[C@@H]1CN(C)Cc1ccc(C(=O)Nc2ccccc2N)cc1	12.5[16.7 µM]	6.7	x	56.0*	32.4	x	-2.6%
FC(F)(F)c1nc(-c2ccncc2)ncc1-c1nnnn1-c1ccccc1	-17.6	x	-3.9	x	x	-2.5	x
CC(C)NC(=O)N(C)C[C@@H]1Oc2cc(C#Cc3ccc(F)cc3)ccc2S(=O)(=O)N([C@@H](C)CO)C[C@H]1C	25.3[16.7 µM]	1.1	x	11.0	x	x	x
CN1CCN(C(=O)C[C@H]2CC[C@@H](NC(=O)Nc3ccccc3F)[C@@H](CO)O2)CC1	-2.1[16.7 µM]	-1.0	6.2	-0.9	-15.4	x	x
C[C@@H]1CN([C@H](C)CO)C(=O)c2cc(NC(=O)Nc3ccc(F)cc3)ccc2O[C@@H](C)CCCCO[C@H]1CN(C)S(C)(=O)=O	-3.8[16.7 µM]	x	x	3.2	3.5	x	x
N#C[C@H]1[C@H](c2ccc(C#Cc3ccccc3F)cc2)[C@@H](CO)N1C(=O)C1CCCCC1	47.9[16.7 µM]	-2.4	-4.2	66.2*	59.1	x	-14.3%[60 µM]
CCCNC(=O)N1[C@H](C#N)[C@H](c2ccc(C#Cc3cccc(F)c3)cc2)[C@H]1CO	47.9[16.7 µM]	-3.2	-2.1	60.6*	19.6	x	-0.6%
COc1ccc(OC)c(-c2nnc3n2N=C(c2ccc(OC)c(OC4CCCC4)c2)CS3)c1	-53.8	9.4	0.6	52.2*	88.6*	30.0*	-12.8%
Cc1ccc(S(=O)(=O)N(C)C[C@@H]2OCCCC[C@@H](C)Oc3ccc(NS(=O)(=O)c4ccc(Cl)cc4)cc3C(=O)N([C@H](C)CO)C[C@@H]2C)cc1	3.5[16.7 µM]	-0.1	11.5	4.2	6.2	x	x
C[C@H]1CCCCO[C@H](CN(C)C(=O)Nc2ccc(F)cc2)[C@@H](C)CN([C@@H](C)CO)C(=O)c2cc(NS(=O)(=O)c3ccc(Cl)cc3)ccc2O1	3.3[16.7 µM]	-5.4	-7.3	16.6	17.0	x	x
CCC(C)NC(=O)C1CCCN(S(=O)(=O)c2ccc3c(c2)CC(C)N3C(=O)C2CC2)C1 (stereo not drawn)	-8.4	-5.9	-0.1	-2.1	-15.1	2.4	x
Cc1noc(C)c1S(=O)(=O)Nc1ccc2c(c1)CC(=O)N([C@H](C)CO)C[C@H](C)[C@H](CN(C)C(=O)NC(C)C)O2	4.3[16.7 µM]	-1.5	0.8	-3.7	3.4	x	x
C[C@H]1CCCCO[C@H](CN(C)C(=O)CCCN(C)C)[C@@H](C)CN([C@@H](C)CO)C(=O)c2cc(NS(=O)(=O)c3cccs3)ccc2O1	x	-2.2	x	x	-3.6	x	x
Nc1ccc2oc(-c3cc(Br)ccc3Cl)nc2c1	x	-10.1	x	54.3*	x	-7.3	-6.8%
O=C1c2ccccc2C(=O)N1CCCCNc1ccccc1	-5.0	1.9	4.1	57.0*	-5.2	2.7	-7.2%
N#C[C@H]1N[C@H](CO)[C@H]1c1ccc(C#Cc2ccc(F)cc2)cc1	-32.3[16.7 µM]	-2.5	6.3	53.1*	-26.9	x	5.8%
COc1ccccc1NC(=O)N1CC[C@H]2[C@@H]1c1cc(-c3ccccc3)ccc1N(C)[C@H]2CO	x	-0.8	-11.6	-5.2	4.1	x	x
SMILES	HIV Env fusion	AF4-AF9 inh	FN deposit inh	EWS-Fli inh	PAX8 reporter	N-glyco inh	DNA binder FP
C[C@H](CO)N1C[C@H](C)[C@H](CN(C)Cc2ccc(C(=O)Nc3ccccc3N)cc2)Oc2c(cccc2N(C)C)C1=O	27.6[16.7 µM]	2.6	-8.3	54.2*	8.6	x	4.2%
CNC[C@H]1Oc2ccc(NC(=O)Cc3cn(C)c4ccccc34)cc2C(=O)N([C@@H](C)CO)C[C@@H]1C	4.6[16.7 µM]	2.2	2.7	1.1	17.0	x	x
COc1cccc(OC)c1C(=O)Nc1cc(C)nn1-c1nc2ccccc2[nH]1	28.7	2.4	-2.4	58.5*	14.7	0.9	2.3%
CC(=O)N1c2ccc(S(=O)(=O)N3CCCC(C(=O)NCc4ccccc4Cl)C3)cc2CC1C (stereo not drawn)	0.4	-0.8	4.1	x	44.0	0.8	x
Cc1ccc(-c2cnc3c(c2)C(=O)N([C@H](C)CO)C[C@H](C)[C@@H](CN(C)C(=O)Cc2ccccc2)O3)cc1	6.2[16.7 µM]	1.6	x	2.2	x	x	x
O=C(COC(=O)/C=C/c1cccc(Cl)c1)NCCC1=CCCCC1	-79.8	x	8.5	x	-6.2	-0.4	x
CCCNC(=O)N1[C@H](C#N)[C@H](c2ccc(C#Cc3ccc(F)cc3)cc2)[C@H]1CO	25.1[16.7 µM]	0.1	0.6	70.7*	52.2	x	2.7%
c1ccc(CN2CCC3CC2c2cc(N4CCCCC4)ccc23)cc1 (stereo not drawn)	-2.9	22.1	x	0.2	1.9	2.4	x
CN1C(=O)c2cc(NS(=O)(=O)c3ccccc3Cl)ccc2OC[C@@H]2O[C@@H](CC(=O)O)CC[C@@H]21	-3.2[16.7 µM]	-0.3	8.8	1.0	27.5	x	x
CC(C)CC(NC(=O)c1cccs1)c1nnc(SCc2ccc(Cl)c(Cl)c2)n1C (stereo not drawn)	-1.2	1.4	x	76.3*	14.2	-6.0	-20.5%
Cc1ccc(S(=O)(=O)N(C)C[C@H]2Oc3c(cccc3N(C)C)C(=O)N([C@@H](C)CO)C[C@@H]2C)cc1	8.9[16.7 µM]	-0.1	-1.1	52.8*	-8.6	x	-11.4%
COc1ccccc1S(=O)(=O)N(C)C[C@@H]1Oc2cc(C#CCC(C)C)ccc2S(=O)(=O)N([C@H](C)CO)C[C@@H]1C	-8.0	1.8	-3.9	17.3	27.4	-3.4	x
S=C(NCCN1CCOCC1)Nc1ccccc1Cl	-7.3	2.6	x	83.1*	8.6	-0.7	0.4%
